Converted amounts (≈) assume the structure as drawn.
Key:
Assay type in all cases: functional
[1] = test system: Klebsiella pneumoniae; test: Antimicrobial activity against Klebsiella pneumoniae ATCC 10031
Outline: (§1)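 Agar-dilution assay run in vitro on a panel of Gram-positive and Gram-negative bacteria, with amoxicillin as the reference drug. The MIC was taken as the minimal inhibitory concentration.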

[2] = test system: Staphylococcus aureus; test: Antimicrobial activity against Staphylococcus aureus ATCC 6538p; outline: as §1
[3] = test system: Staphylococcus aureus; test: Antimicrobial activity against methicillin-resistant Staphylococcus aureus isolate
Outline: (§2)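 In vitro conventional agar-dilution assay against a panel of Gram-positive and Gram-negative bacteria. Read-out is the minimal inhibitory concentration (MIC), with amoxicillin as the reference drug.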

[4] = test system: Staphylococcus epidermidis; test: Antimicrobial activity against Staphylococcus epidermidis ATCC 12228; outline: as §1
[5] = test system: Bacillus subtilis; test: Antimicrobial activity against Bacillus subtilis ATCC 6633; outline: as §1
[6] = test system: Klebsiella pneumoniae; test: Antimicrobial activity against Klebsiella pneumoniae ATCC 10031 in presence of 0.1% butylated hydroxytoluene
[7] = test system: Staphylococcus aureus; test: Antimicrobial activity against methicillin-resistant Staphylococcus aureus isolate in presence of 0.1% butylated hydroxytoluene; outline: as §2
[8] = test system: Staphylococcus aureus; test: Antimicrobial activity against Staphylococcus aureus ATCC 6538p in presence of 0.1% butylated hydroxytoluene; outline: as §2
[9] = test system: Staphylococcus epidermidis; test: Antimicrobial activity against Staphylococcus epidermidis ATCC 12228 in presence of 0.1% butylated hydroxytoluene
[10] = test system: Bacillus subtilis; test: Antimicrobial activity against Bacillus subtilis ATCC 6633 in presence of 0.1% butylated hydroxytoluene

Row | SMILES | MIC [1] | MIC [2] | MIC [3] | MIC [4] | MIC [5] | MIC [6] | MIC [7] | MIC [8] | MIC [9] | MIC [10]
1 | Cn1cnc([N+](=O)[O-])c1/C=C1\Oc2c(Cl)cccc2C1=O | > 100 µg/mL | > 100 µg/mL | > 100 µg/mL | > 100 µg/mL | > 100 µg/mL |  |  |  |  | 
2 | Cc1ccc2c(c1)O/C(=C\c1ncc([N+](=O)[O-])n1C)C2=O | 0.39 µg/mL (≈ 1.37 µM) | 3.12 µg/mL (≈ 11 µM) | 1.56 µg/mL (≈ 5.47 µM) | 1.56 µg/mL (≈ 5.47 µM) | 0.78 µg/mL (≈ 2.73 µM) |  |  |  |  | 
3 | Cc1cccc2c1O/C(=C\c1c([N+](=O)[O-])ncn1C)C2=O | > 100 µg/mL | > 100 µg/mL | > 100 µg/mL | > 100 µg/mL | > 100 µg/mL |  |  |  |  | 
4 | Cc1ccc2c(c1)C(=O)/C(=C/c1c([N+](=O)[O-])ncn1C)O2 | > 100 µg/mL | > 100 µg/mL | > 100 µg/mL | > 100 µg/mL | > 100 µg/mL |  |  |  |  | 
5 | Cn1c([N+](=O)[O-])cnc1/C=C1\Oc2ccccc2C1=O | 0.39 µg/mL (≈ 1.44 µM) | 3.12 µg/mL (≈ 11.5 µM) | 6.25 µg/mL (≈ 23 µM) | 3.12 µg/mL (≈ 11.5 µM) | 0.78 µg/mL (≈ 2.88 µM) |  |  |  |  | 
6 | COc1ccc2c(c1)C(=O)/C(=C/c1c([N+](=O)[O-])ncn1C)O2 | 6.25 µg/mL (≈ 20.7 µM) | > 100 µg/mL | > 100 µg/mL | > 100 µg/mL | > 100 µg/mL |  |  |  |  | 
7 | Cn1cnc([N+](=O)[O-])c1/C=C1\Oc2ccc(Br)cc2C1=O | > 100 µg/mL | > 100 µg/mL | > 100 µg/mL | > 100 µg/mL | > 100 µg/mL |  |  |  |  | 
8 | Cn1c([N+](=O)[O-])cnc1/C=C1\Oc2ccc(Cl)cc2C1=O | 0.78 µg/mL (≈ 2.55 µM) | 3.12 µg/mL (≈ 10.2 µM) | 3.12 µg/mL (≈ 10.2 µM) | 3.12 µg/mL (≈ 10.2 µM) | 1.56 µg/mL (≈ 5.1 µM) |  |  |  |  | 
9 | Cn1c([N+](=O)[O-])cnc1/C=C1\Oc2ccc(Br)cc2C1=O | 3.12 µg/mL (≈ 8.93 µM) | > 100 µg/mL | > 100 µg/mL | > 100 µg/mL | > 100 µg/mL |  |  |  |  | 
10 | Cn1c([N+](=O)[O-])cnc1/C=C1\Oc2cc(Cl)ccc2C1=O | 0.78 µg/mL (≈ 2.55 µM) | > 100 µg/mL | > 100 µg/mL | > 100 µg/mL | 1.56 µg/mL (≈ 5.1 µM) |  |  |  |  | 
11 | COc1cccc2c1O/C(=C\c1ncc([N+](=O)[O-])n1C)C2=O | 0.78 µg/mL (≈ 2.59 µM) | 0.78 µg/mL (≈ 2.59 µM) | 0.78 µg/mL (≈ 2.59 µM) | 0.78 µg/mL (≈ 2.59 µM) | 0.78 µg/mL (≈ 2.59 µM) |  |  |  |  | 
12 | COc1ccc2c(c1)O/C(=C\c1c([N+](=O)[O-])ncn1C)C2=O | > 100 µg/mL | > 100 µg/mL | > 100 µg/mL | > 100 µg/mL | > 100 µg/mL |  |  |  |  | 
13 | CC1(C)S[C@@H]2[C@H](NC(=O)[C@H](N)c3ccc(O)cc3)C(=O)N2[C@H]1C(=O)O [AMOXICILLIN] | > 100 µg/mL | 0.195 µg/mL (≈ 0.534 µM) | 12.5 µg/mL (≈ 34.2 µM) | 0.195 µg/mL (≈ 0.534 µM) | 12.5 µg/mL (≈ 34.2 µM) |  |  |  |  | 
14 | Cn1cnc([N+](=O)[O-])c1/C=C1\Oc2ccc(I)cc2C1=O | > 100 µg/mL | > 100 µg/mL | > 100 µg/mL | > 100 µg/mL | > 100 µg/mL |  |  |  |  | 
15 | COc1ccc2c(c1)C(=O)/C(=C/c1ncc([N+](=O)[O-])n1C)O2 | 0.39 µg/mL (≈ 1.29 µM) | 3.12 µg/mL (≈ 10.4 µM) | 3.12 µg/mL (≈ 10.4 µM) | 3.12 µg/mL (≈ 10.4 µM) | 0.78 µg/mL (≈ 2.59 µM) |  |  |  |  | 
16 | Cn1c([N+](=O)[O-])cnc1/C=C1\Oc2c(Cl)cccc2C1=O | 1.56 µg/mL (≈ 5.1 µM) | 3.12 µg/mL (≈ 10.2 µM) | 3.12 µg/mL (≈ 10.2 µM) | 3.12 µg/mL (≈ 10.2 µM) | 3.12 µg/mL (≈ 10.2 µM) |  |  |  |  | 

Row | SMILES | MIC [1] | MIC [2] | MIC [3] | MIC [4] | MIC [5] | MIC [6] | MIC [7] | MIC [8] | MIC [9] | MIC [10]
17 | Cn1c([N+](=O)[O-])cnc1C=C1C(=O)c2ccccc2C1=O | > 100 µg/mL | 100 µg/mL (≈ 353 µM) | 100 µg/mL (≈ 353 µM) | 50 µg/mL (≈ 177 µM) | 50 µg/mL (≈ 177 µM) |  |  |  |  | 
18 | Cn1cnc([N+](=O)[O-])c1/C=C1\Oc2ccc(Cl)cc2C1=O | > 100 µg/mL | > 100 µg/mL | > 100 µg/mL | > 100 µg/mL | > 100 µg/mL |  |  |  |  | 
19 | COc1cccc2c1O/C(=C\c1c([N+](=O)[O-])ncn1C)C2=O | > 100 µg/mL | > 100 µg/mL | > 100 µg/mL | > 100 µg/mL | > 100 µg/mL |  |  |  |  | 
20 | Cn1c([N+](=O)[O-])cnc1/C=C1\Oc2cc(O)ccc2C1=O |  |  |  |  |  | 3.12 µg/mL | 12.5 µg/mL | 12.5 µg/mL | 6.25 µg/mL | 6.25 µg/mL
21 | Cn1c([N+](=O)[O-])cnc1/C=C1\Cc2ccccc2C1=O | 0.2 µg/mL (≈ 0.743 µM) | > 100 µg/mL | > 100 µg/mL | > 100 µg/mL | > 100 µg/mL |  |  |  |  | 
22 | Cc1cccc2c1O/C(=C\c1ncc([N+](=O)[O-])n1C)C2=O | 0.39 µg/mL (≈ 1.37 µM) | 3.12 µg/mL (≈ 11 µM) | 3.12 µg/mL (≈ 11 µM) | 1.56 µg/mL (≈ 5.47 µM) | 1.56 µg/mL (≈ 5.47 µM) |  |  |  |  | 
23 | Cc1ccc2c(c1)O/C(=C\c1c([N+](=O)[O-])ncn1C)C2=O | > 100 µg/mL | > 100 µg/mL | > 100 µg/mL | > 100 µg/mL | > 100 µg/mL |  |  |  |  | 
24 | COc1ccc2c(c1OC)O/C(=C\c1ncc([N+](=O)[O-])n1C)C2=O | 0.2 µg/mL (≈ 0.604 µM) | 0.78 µg/mL (≈ 2.35 µM) | 0.78 µg/mL (≈ 2.35 µM) | 0.39 µg/mL (≈ 1.18 µM) | 0.39 µg/mL (≈ 1.18 µM) |  |  |  |  | 
25 | COc1ccc2c(c1)O/C(=C\c1ncc([N+](=O)[O-])n1C)C2=O | 0.39 µg/mL (≈ 1.29 µM) | 1.56 µg/mL (≈ 5.18 µM) | 1.56 µg/mL (≈ 5.18 µM) | 1.56 µg/mL (≈ 5.18 µM) | 0.78 µg/mL (≈ 2.59 µM) |  |  |  |  | 
26 | Cn1c([N+](=O)[O-])cnc1/C=C1\Oc2ccc(I)cc2C1=O | 50 µg/mL (≈ 126 µM) | > 100 µg/mL | > 100 µg/mL | > 100 µg/mL | > 100 µg/mL |  |  |  |  | 
27 | Cn1cnc([N+](=O)[O-])c1/C=C1\Oc2ccc([N+](=O)[O-])cc2C1=O | > 100 µg/mL | > 100 µg/mL | > 100 µg/mL | > 100 µg/mL | > 100 µg/mL |  |  |  |  | 
28 | Cn1cnc([N+](=O)[O-])c1/C=C1\Oc2cc(Cl)ccc2C1=O | > 100 µg/mL | > 100 µg/mL | > 100 µg/mL | > 100 µg/mL | > 100 µg/mL |  |  |  |  | 
29 | Cn1c([N+](=O)[O-])cnc1/C=C1\Oc2ccc([N+](=O)[O-])cc2C1=O | 6.25 µg/mL (≈ 19.8 µM) | 12.5 µg/mL (≈ 39.5 µM) | 12.5 µg/mL (≈ 39.5 µM) | 6.25 µg/mL (≈ 19.8 µM) | 12.5 µg/mL (≈ 39.5 µM) |  |  |  |  | 
30 | Cn1c([N+](=O)[O-])cnc1/C=C1\Oc2cc(O)cc(O)c2C1=O |  |  |  |  |  | > 100 µg/mL | > 100 µg/mL | > 100 µg/mL | 50 µg/mL | 50 µg/mL
31 | Cn1cnc([N+](=O)[O-])c1/C=C1\Oc2ccccc2C1=O | > 100 µg/mL | > 100 µg/mL | > 100 µg/mL | > 100 µg/mL | > 100 µg/mL |  |  |  |  | 
32 | Cc1ccc2c(c1)C(=O)/C(=C/c1ncc([N+](=O)[O-])n1C)O2 | 0.39 µg/mL (≈ 1.37 µM) | 3.12 µg/mL (≈ 11 µM) | 3.12 µg/mL (≈ 11 µM) | 3.12 µg/mL (≈ 11 µM) | 1.56 µg/mL (≈ 5.47 µM) |  |  |  |  | 

Reference: ChEMBL document CHEMBL1140548, “Synthesis, antibacterial activity, and quantitative structure-activity relationships of new (Z)-2-(nitroimidazolylmethylene)-3(2H)-benzofuranone derivatives” (2007)
